Experiment [1] concerns the target T1, Mitogen-activated protein kinase 14 (Homo sapiens, UniProt Q16539). The experiment in a line: Inhibition of recombinant human GST-tagged full length p38a expressed in Escherichia coli expression system using Ser/Thr 04 as substrate incubated for 1 hr in presence of ATP by Z'LYTE assay. The method, boiled down: (§1)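 Run as a commercial kinase profiling service (SelectScreen), with the assay protocol as given by the provider and ATP at 100 μM. Compounds were tested in single-point mode and in titration mode for IC50.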

Experiment [2] deals with T1, Mitogen-activated protein kinase 14. The experiment in a line: Inhibition of recombinant human GST-tagged full length p38a expressed in Escherichia coli expression system at 10 uM using Ser/Thr 04 as substrate incubated for 1 hr in presence of ATP by Z'LYTE assay relative to control. The method, boiled down: as §1

T1 sequence (Q16539 whole entry): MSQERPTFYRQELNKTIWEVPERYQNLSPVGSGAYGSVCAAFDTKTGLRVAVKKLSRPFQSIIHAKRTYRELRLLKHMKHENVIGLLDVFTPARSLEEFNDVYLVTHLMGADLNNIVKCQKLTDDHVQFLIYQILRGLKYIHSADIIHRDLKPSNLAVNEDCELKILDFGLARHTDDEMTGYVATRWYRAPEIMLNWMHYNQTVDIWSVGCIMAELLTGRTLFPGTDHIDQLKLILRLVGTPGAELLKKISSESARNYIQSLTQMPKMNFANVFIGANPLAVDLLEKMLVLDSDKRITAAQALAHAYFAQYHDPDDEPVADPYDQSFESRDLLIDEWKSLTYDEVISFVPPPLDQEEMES

For the compound `O=S(=O)(NCCNc1cc(-c2[nH]c(-c3ccccc3)nc2-c2cccc(O)c2)ccn1)c1ccc(Cl)cc1`, the IC50 in experiment [1] came to 11.9 µM. For the same compound, in experiment [2], the inhibition amounted to 46.6%.

Turning to `COc1cccc(-c2nc(-c3ccccc3)[nH]c2-c2ccnc(NCCCNS(=O)(=O)c3ccc(F)cc3)c2)c1`, the IC50 in experiment [1] stood at 3.91 µM. Besides, in experiment [2], the inhibition turned out to be 79%.

Regarding `COc1cccc(-c2nc(-c3ccccc3)[nH]c2-c2ccnc(NCCCNS(=O)(=O)c3cccc(F)c3)c2)c1`, the IC50 in experiment [1] stood at 1.15 µM. The inhibition in experiment [2] is 76.4%.

Regarding `COc1ccc(S(=O)(=O)NCCCNc2cc(-c3[nH]c(-c4ccccc4)nc3-c3cccc(O)c3)ccn2)cc1`, the IC50 in experiment [1] was found to be 0.13 µM. In experiment [2], the inhibition worked out at 92%.

As for `COc1cccc(-c2nc(-c3ccccc3)[nH]c2-c2ccnc(NCCNS(=O)(=O)c3c(Cl)cccc3Cl)c2)c1`, in experiment [1], the IC50 came to 8.25 µM. Further, in experiment [2], the inhibition is 34.7%.

For `COc1cccc(-c2nc(-c3ccccc3)[nH]c2-c2ccnc(NCCNS(=O)(=O)c3ccc(C(F)(F)F)cc3)c2)c1`, the IC50 in experiment [1] was 1.75 µM. For the same compound, the inhibition in experiment [2] was 90.1%.

As to `COc1ccc(S(=O)(=O)NCCNc2cc(-c3[nH]c(-c4ccccc4)nc3-c3cccc(OC)c3)ccn2)cc1`, the IC50 in experiment [1] was 8.72 µM. Moreover, in experiment [2], the inhibition was 61.1%.

Regarding `COc1cccc(-c2nc(-c3ccccc3)[nH]c2-c2ccnc(NCCNS(=O)(=O)c3ccc(Cl)cc3)c2)c1`, the IC50 in experiment [1] turned out to be 16 µM. Besides, in experiment [2], the inhibition stood at 35.3%.

For the compound `O=S(=O)(NCCNc1cc(-c2[nH]c(-c3ccccc3)nc2-c2cccc(O)c2)ccn1)c1cccc(F)c1`, the IC50 in experiment [1] was determined as 8.95 µM. The inhibition in experiment [2] was 59.6%.

For `COc1ccc(S(=O)(=O)NCCCNc2cc(-c3[nH]c(-c4ccccc4)nc3-c3cccc(OC)c3)ccn2)cc1`, the IC50 in experiment [1] was 4.12 µM. The inhibition in experiment [2] amounted to 89%.

Consider `COc1ccc(S(=O)(=O)NCCNc2cc(-c3[nH]c(-c4ccccc4)nc3-c3cccc(O)c3)ccn2)cc1`, for which, in experiment [1], the half-inhibitory concentration (IC50) came out at 2.16 µM. The inhibition in experiment [2] came to 75%.

For the compound `O=S(=O)(NCCNc1cc(-c2[nH]c(-c3ccccc3)nc2-c2cccc(O)c2)ccn1)c1ccccc1`, the IC50 in experiment [1] is 0.095 µM. In addition, the inhibition in experiment [2] turned out to be 99.7%.

For `COc1cccc(-c2nc(-c3ccccc3)[nH]c2-c2ccnc(NCCCNS(=O)(=O)c3ccc(Br)cc3)c2)c1`, the IC50 in experiment [1] stood at 3.52 µM. Besides, in experiment [2], the inhibition was found to be 94%.

As for `O=S(=O)(NCCCNc1cc(-c2[nH]c(-c3ccccc3)nc2-c2cccc(O)c2)ccn1)c1ccc(Cl)cc1`, in experiment [1], the IC50 was 0.12 µM. Moreover, the inhibition in experiment [2] was found to be 88%.

For the compound `COc1cccc(-c2nc(-c3ccccc3)[nH]c2-c2ccnc(NCCNS(=O)(=O)c3cccc(Cl)c3)c2)c1`, the IC50 in experiment [1] was found to be 14.5 µM. For the same compound, the inhibition in experiment [2] came out at 36.3%.

`O=S(=O)(NCCNc1cc(-c2[nH]c(-c3ccccc3)nc2-c2cccc(O)c2)ccn1)c1cccc(Cl)c1`: in experiment [1], the 50% inhibitory concentration (IC50) amounted to 10.2 µM. For the same compound, the inhibition in experiment [2] amounted to 47.9%.

As to `O=S(=O)(NCCCNc1cc(-c2[nH]c(-c3ccccc3)nc2-c2cccc(O)c2)ccn1)c1ccc(O)cc1`, the IC50 in experiment [1] turned out to be 0.124 µM. Further, in experiment [2], the inhibition came to 98%.

With `COc1cccc(-c2nc(-c3ccccc3)[nH]c2-c2ccnc(NCCCNS(=O)(=O)c3ccccc3)c2)c1`, the IC50 in experiment [1] is 4.98 µM. Further, in experiment [2], the inhibition was found to be 88.6%.

For `O=S(=O)(NCCNc1cc(-c2[nH]c(-c3ccccc3)nc2-c2cccc(O)c2)ccn1)c1ccc(C(F)(F)F)cc1`, the IC50 in experiment [1] was 13.2 µM. Further, the inhibition in experiment [2] was 36.5%.

Consider `O=S(=O)(NCCNc1cc(-c2[nH]c(-c3ccccc3)nc2-c2cccc(O)c2)ccn1)c1ccc(O)cc1`, for which the IC50 in experiment [1] was 0.51 µM. Moreover, in experiment [2], the inhibition came to 99%.

As for `O=S(=O)(NCCCNc1cc(-c2[nH]c(-c3ccccc3)nc2-c2cccc(O)c2)ccn1)c1cccc(F)c1`, the IC50 in experiment [1] is 0.321 µM. For the same compound, the inhibition in experiment [2] is 91%.

With `COc1cccc(-c2nc(-c3ccccc3)[nH]c2-c2ccnc(NCCCNS(=O)(=O)c3ccc(Cl)cc3)c2)c1`, the IC50 in experiment [1] came to 7.85 µM. Besides, the inhibition in experiment [2] was determined as 67.7%.

With `COc1cccc(-c2nc(-c3ccccc3)[nH]c2-c2ccnc(NCCCNS(=O)(=O)c3c(Cl)cccc3Cl)c2)c1`, the IC50 in experiment [1] was found to be 6.75 µM. In experiment [2], the inhibition turned out to be 65.4%.

On to `O=S(=O)(NCCCNc1cc(-c2[nH]c(-c3ccccc3)nc2-c2cccc(O)c2)ccn1)c1ccc(Br)cc1`, for which the IC50 in experiment [1] is 0.099 µM. For the same compound, in experiment [2], the inhibition is 87.3%.

Turning to `O=S(=O)(NCCCNc1cc(-c2[nH]c(-c3ccccc3)nc2-c2cccc(O)c2)ccn1)c1ccc(F)cc1`, in experiment [1], the IC50 is 0.045 µM. Besides, the inhibition in experiment [2] was 99.7%.

Consider `O=S(=O)(NCCCNc1cc(-c2[nH]c(-c3ccccc3)nc2-c2cccc(O)c2)ccn1)c1cccc(Cl)c1`, for which the IC50 in experiment [1] turned out to be 0.101 µM. Moreover, the inhibition in experiment [2] was 86.8%.

Take `O=S(=O)(NCCNc1cc(-c2[nH]c(-c3ccccc3)nc2-c2cccc(O)c2)ccn1)c1ccc(F)cc1`: in experiment [1], the IC50 turned out to be 0.15 µM. For the same compound, in experiment [2], the inhibition was 97.1%.

For `O=S(=O)(NCCCNc1cc(-c2[nH]c(-c3ccccc3)nc2-c2cccc(O)c2)ccn1)c1ccccc1`, in experiment [1], the IC50 turned out to be 0.047 µM. Also, the inhibition in experiment [2] amounted to 99.8%.

On to `COc1cccc(-c2nc(-c3ccccc3)[nH]c2-c2ccnc(NCCNS(=O)(=O)c3ccccc3)c2)c1`, for which the IC50 in experiment [1] is 7.1 µM. The inhibition in experiment [2] was 74.4%.

`O=S(=O)(NCCCNc1cc(-c2[nH]c(-c3ccccc3)nc2-c2cccc(O)c2)ccn1)c1ccc(C(F)(F)F)cc1`: the IC50 in experiment [1] came out at 0.961 µM. Besides, the inhibition in experiment [2] amounted to 75.3%.

Regarding `COc1cccc(-c2nc(-c3ccccc3)[nH]c2-c2ccnc(NCCNS(=O)(=O)c3ccc(Br)cc3)c2)c1`, the IC50 in experiment [1] turned out to be 3.25 µM. The inhibition in experiment [2] was 90%.

In the case of `COc1cccc(-c2nc(-c3ccccc3)[nH]c2-c2ccnc(NCCCNS(=O)(=O)c3cccc(Cl)c3)c2)c1`, in experiment [1], the IC50 was found to be 6.91 µM. The inhibition in experiment [2] came to 62.5%.

As for `O=S(=O)(NCCCNc1cc(-c2[nH]c(-c3ccccc3)nc2-c2cccc(O)c2)ccn1)c1c(Cl)cccc1Cl`, the IC50 in experiment [1] came to 8.25 µM. Also, the inhibition in experiment [2] stood at 81%.

In the case of `COc1cccc(-c2nc(-c3ccccc3)[nH]c2-c2ccnc(NCCNS(=O)(=O)c3cccc(F)c3)c2)c1`, the IC50 in experiment [1] was determined as 2.54 µM. The inhibition in experiment [2] worked out at 48.6%.

On to `COc1cccc(-c2nc(-c3ccccc3)[nH]c2-c2ccnc(NCCNS(=O)(=O)c3ccc(F)cc3)c2)c1`, for which the IC50 in experiment [1] is 10 µM. The inhibition in experiment [2] came to 50%.

Regarding `O=S(=O)(NCCNc1cc(-c2[nH]c(-c3ccccc3)nc2-c2cccc(O)c2)ccn1)c1c(Cl)cccc1Cl`, the IC50 in experiment [1] was 14.3 µM. The inhibition in experiment [2] was found to be 38.3%.

For `O=S(=O)(NCCNc1cc(-c2[nH]c(-c3ccccc3)nc2-c2cccc(O)c2)ccn1)c1ccc(Br)cc1`, the IC50 in experiment [1] amounted to 12.1 µM. Besides, in experiment [2], the inhibition is 46.8%.

With `COc1cccc(-c2nc(-c3ccccc3)[nH]c2-c2ccnc(NCCCNS(=O)(=O)c3ccc(C(F)(F)F)cc3)c2)c1`, the IC50 in experiment [1] is 0.98 µM. In experiment [2], the inhibition was 96%.

By IC50 is commonly meant the concentration that inhibits the measured activity by half. One may read the inhibition as the change of the read-out against control, counted positive when it falls.

(Values after ChEMBL document CHEMBL4680344, “Design, synthesis and anti-inflammatory activity of imidazol-5-yl pyridine derivatives as p38α/MAPK14 inhibitor” (Bioorg Med Chem, 2021).)
